In ChEMBL document CHEMBL1128190, “Inhibition of E-selectin-, ICAM-1-, and VCAM-1-mediated cell adhesion by benzo[b]thiophene-, benzofuran-, indole-, and naphthalene-2-carboxamides: identification of PD 144795 as an antiinflammatory agent” (J Med Chem, 1995):

Assays:
[1] = The compound was tested for cell adhesion by measuring the inhibitory concentration against Human umbilical vein endothelial cell (HUVEC) activation, using Na51CrO4 as radioligand at 100 uM; assay type: functional
Procedure, shortened: (§1)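 Confluent second-passage HUVEC monolayers were stimulated with TNF-α (200 U/mL) for 4 h with or without compound at 100 μM, then washed. Fresh human neutrophils labelled with Na⁵¹CrO₄ (5 × 10⁵) were added for 30 min at 37 °C. Non-adherent cells were aspirated and adherent cells lysed in NH₄OH; lysates were γ-counted. Results are % inhibition of TNF-stimulated adherence, triplicate. IC50 came from linear regression at 33.3–1.0 μM.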

[2] = Cell adhesion measured using the inhibitory concentration against Human umbilical vein endothelial cell (HUVEC) activation, with Na51CrO4 as radioligand at 100 uM; assay type: functional; procedure, shortened: as §1
[3] = The compound was tested for cell adhesion by measuring the inhibitory concentration against Human umbilical vein endothelial cell (HUVEC) activation using neutrophils labelled with calcein-AM at 100 uM; assay type: functional
[4] = Inhibitory activity against Human umbilical vein endothelial cell (HUVEC) activation, using Na51CrO4 as radioligand at 100 uM.; assay type: functional; procedure, shortened: as §1
[5] = The compound was tested for cell adhesion by measuring the inhibitory concentration against Human umbilical vein endothelial cell (HUVEC) activation, using calcein-AM as radioligand at 100 uM; assay type: functional
[6] = The compound was tested for cell adhesion by measuring the inhibitory concentration against Human umbilical vein endothelial cell (HUVEC) activation, using calcein-AM as radioligand at 33 uM; assay type: functional
[7] = The compound was tested for inhibitory activity against vascular cell adhesion molecule (VCAM)-1 mediated cell adhesion in Human aortic endothelial cell culture, by using HAEC surface expression assay at 50 uM; assay type: functional
Procedure, shortened: (§2)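 Human aortic endothelial cells at confluence were incubated with TNF-α (250 U/mL) and compound (0.005% DMSO final) for 18 h, then formalin-fixed. Cells were probed with anti-VCAM-1 mAb (2 h, 37 °C), then biotin anti-mouse IgG+IgM F(ab)₂ (1 h), then [¹²⁵I]streptavidin (15 min, 4 °C). NaOH digests were counted.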

[8] = The compound was tested for inhibitory activity against intercellular adhesion molecule (ICAM)-1 mediated cell adhesion in Human umbilical endothelial cell culture, by using HUVEC surface expression assay.; assay type: functional, cell-based
Procedure, shortened: (§3)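 HUVECs were pretreated with compound for 30 min, then stimulated with TNF-α (140 U/mL final) for 4 h at 37 °C. Unstimulated background was subtracted and results given as % inhibition versus vehicle. IC50 came from linear regression; average of two triplicate assays.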

[9] = The compound was tested for cell adhesion by measuring the inhibitory concentration against Human umbilical vein endothelial cell (HUVEC) activation, using Na51CrO4 as radioligand.; assay type: functional, cell-based
[10] = The compound was tested for inhibitory activity against intercellular adhesion molecule (ICAM)-1 mediated cell adhesion in Human aortic endothelial cell culture, by using HAEC surface expression assay at 50 uM; assay type: functional
Procedure, shortened: (§4)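 Confluent human aortic endothelial cells were incubated with TNF-α (250 U/mL) and compound (0.005% DMSO final) for 18 h. Cells were formalin-fixed and probed with anti-ICAM-1 mAb (2 h, 37 °C), then peroxidase anti-mouse IgG (1 h) and colour reagent (15 min). Read-out was OD414.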

[11] = The compound was tested for inhibitory activity against E-Selectin mediated cell adhesion in Human umbilical endothelial cell culture, by using HUVEC surface expression assay.; assay type: functional, cell-based
Procedure, shortened: (§5)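 Confluent HUVECs were given compound 30 min before TNF-α (140 U/mL final), then incubated 4 h at 37 °C. Unstimulated background was subtracted and results given as % inhibition versus vehicle. IC50 came from linear regression; average of two assays, each in triplicate.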

[12] = Inhibitory activity against E-Selectin mediated cell adhesion in Human umbilical endothelial cell culture, by using HUVEC surface expression assay.; assay type: functional, cell-based
Procedure, shortened: as §5, with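 “°C. Cells were formalin-fixed and surface E-selectin detected by cell ELISA (mouse anti-E-selectin 0.5 μg/mL, peroxidase anti-mouse IgG), with absorbance at 414 nm.” for “°C.”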

[13] = Inhibitory activity against intercellular adhesion molecule (ICAM)-1 mediated cell adhesion in Human umbilical endothelial cell culture, by using HUVEC surface expression assay.; assay type: functional, cell-based
Procedure, shortened: as §3, with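 “°C. After formalin fixation, surface ICAM-1 was measured by cell ELISA (mouse anti-ICAM-1 0.5 μg/mL, peroxidase anti-mouse IgG), with absorbance at 414 nm.” for “°C.”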

Rattus norvegicus [14] = assay: Inhibitory activity against Mycobacterium-induced foot-pad edema(MFE) at 50 mg/kg; assay type: functional
[15] = cell adhesion assay; measuring the inhibitory concentration against Human umbilical vein endothelial cell (HUVEC) activation, using Na51CrO4 as radioligand at 100 uM; assay type: functional; conditions: in the assay text read “calcein-AM” for “Na51CrO4”
[16] = Tested for cell adhesion by measuring the inhibitory concentration against Human umbilical vein endothelial cell (HUVEC) activation, using Na51CrO4 as radioligand at 100 uM; assay type: functional; procedure, shortened: as §1
[17] = The compound was tested for cell adhesion by measuring the inhibitory concentration against Human umbilical vein endothelial cell (HUVEC) activation, using calcein-AM as radioligand; assay type: functional, cell-based
[18] = The compound was tested for cell adhesion by measuring the inhibitory concentration against Human umbilical vein endothelial cell (HUVEC) activation, using Na51CrO4 as radioligand at 50 uM; assay type: functional
Rattus norvegicus [19] = assay: Inhibitory activity against Mycobacterium-induced foot-pad edema(MFE); assay type: functional
[20] = The compound was tested for inhibitory activity against vascular cell adhesion molecule (VCAM)-1 mediated cell adhesion in Human aortic endothelial cell culture, by using HAEC surface expression assay.; assay type: functional, cell-based; procedure, shortened: as §2
[21] = The compound was tested for inhibitory activity against intercellular adhesion molecule (ICAM)-1 mediated cell adhesion in Human aortic endothelial cell culture, by using HAEC surface expression assay.; assay type: functional, cell-based; procedure, shortened: as §4

`CCNC(=O)c1c(OC(C)C)c2cc(OC)ccc2[s+]1[O-]` (stereo not drawn) showed an inhibition at 100 µM [1] of 36%.

With `CC(C)Oc1c(C(N)=O)sc2ccc(OCc3ccccc3)cc12` the inhibition at 100 µM [2] was < 4%.

`Cc1ccc2sc(C(N)=O)c(OC(C)C)c2c1` gave an inhibition at 100 µM [2] of 61%.

In the case of `COc1ccc2sc(C(=O)NC(C)C)c(OC(C)C)c2c1`, the inhibition at 100 µM [3] is reported as 26%.

`COc1ccc2c(c1)c(Oc1ccccc1)c(C(N)=O)[s+]2[O-]` (stereo not drawn) gave an inhibition at 100 µM [4] of 15%.

Work on `CC(C)Oc1c(C(N)=O)sc2ccc([N+](=O)[O-])cc12` yielded an inhibition at 100 µM [2] of 40%.

In the case of `COc1ccc2c(c1)c(OC(C)C)c(C(=O)Nc1ccccc1)[s+]2[O-]` (stereo not drawn), the inhibition at 100 µM [5] is reported as < 4%.

`CC(C)Sc1c(C(N)=O)sc2ccc(OCc3ccccc3)cc12` showed an inhibition at 33 µM [6] of 24%.

Molecule `COc1ccc2sc(C(N)=O)c(Oc3ccccc3)c2c1` has an inhibition at 100 µM [2] of 59%.

`COc1ccc2c(c1)c(OC(C)C)c(C(=O)NCc1ccccc1)[s+]2[O-]` (stereo not drawn) showed an inhibition at 100 µM [2] of 15%.

Molecule `COc1ccc2sc(C(=O)NC(C)C)c(SC(C)C)c2c1` has an inhibition at 33 µM [6] of 22%.

For `COc1ccc2oc(C(=O)Nc3ccccc3)c(OC(C)C)c2c1`, the inhibition at 100 µM [2] was < 4%.

Molecule `COc1ccc2[nH]c(C(N)=O)c(OC(C)C)c2c1` has an inhibition at 50 µM [7] of 83%, an IC50 [8] of 2.5 µM and an IC50 [9] of 8 µM. For the same molecule, the inhibition at 50 µM [10] was 89% and the IC50 [11] was 7.9 µM.

With `COc1ccc2c(c1)c(OC(C)C)c(C(N)=O)[s+]2[O-]` (stereo not drawn) [listing 1 of 2 here] the IC50 [12] was 9.6 µM, the IC50 [9] was 4 µM and the IC50 [13] was 5.7 µM. The inhibition in vivo at 50 mg/kg (Rattus norvegicus [14]) was 83%.

For `COc1ccc2sc(C(=O)NCCCCC(=O)O)c(OC(C)C)c2c1`, the inhibition at 100 µM [2] was 9%.

`COc1ccc2ccc(C(N)=O)c(OC(C)C)c2c1` gave an inhibition at 50 µM [7] of 81%, an IC50 [8] of 5.2 µM and an IC50 [9] of 11 µM. The inhibition at 50 µM [10] was 86% and the IC50 [11] was 8.6 µM.

`COc1ccc2c(c1)c(OC)c(C(N)=O)[s+]2[O-]` (stereo not drawn) gave an inhibition at 100 µM [15] of 40%.

Work on `COc1ccc2sc(C(N)=O)c(OC(C)(C)C)c2c1` yielded an inhibition at 100 µM [16] of 97%.

`CC(C)Sc1c(C(N)=O)sc2ccc(O)cc12` showed an IC50 [17] of 3.6 µM.

In the case of `COc1ccc2ccc(C(=O)Nc3ccccc3)c(OC(C)C)c2c1`, the inhibition at 100 µM [2] is reported as < 4%.

For `COc1ccc2sc(C(=O)NCC(=O)O)c(OC(C)C)c2c1`, the inhibition at 100 µM [2] was < 4%.

For `CC(C)OC1=C(C(N)=O)S(=O)(=O)c2ccc(O)cc21`, the inhibition at 50 µM [18] was < 4%.

With `COc1cccc2c(OC(C)C)c(C(N)=O)sc12` the inhibition at 50 µM [7] was < 4%, the inhibition at 50 µM [18] was 35% and the inhibition at 50 µM [10] was 21%.

In the case of `CC(C)Oc1c(C(N)=O)oc2ccccc12`, the inhibition at 100 µM [2] is reported as 20%.

With `COc1ccc2c(c1)c(OC(C)C)c(C(N)=O)[s+]2[O-]` (stereo not drawn) [listing 2 of 2 here] the IC50 [8] was 4 µM, the ID40 (Rattus norvegicus [19]) was 10.9 mg/kg and the IC50 [9] was 8.7 µM. It also gave an IC50 [20] of 4 µM, an IC50 [21] of 10 µM and an IC50 [11] of 6.6 µM.

With `COc1ccc2sc(C(N)=O)c(SC(C)C)c2c1` the IC50 [9] was 12 µM.

Molecule `COc1ccc2sc(C(N)=O)c(OCc3ccccc3)c2c1` has an inhibition at 100 µM [2] of 57%.

With `COc1ccc2sc(C(=O)Nc3ccccc3C(=O)O)c(OC(C)C)c2c1` the inhibition at 100 µM [2] was 35%.

Molecule `CC(C)Oc1c(C(N)=O)sc2ccc(N)cc12` has an inhibition at 100 µM [2] of 49%.

Molecule `CC(C)Oc1c(C(N)=O)oc2ccc(Cl)cc12` has an inhibition at 100 µM [2] of 52%.
